Results as given in publication PMC5538437 (Genes & Development, 2017).
Changes are numbered by the printed parent chain. In names and notes the source's numbering stands.

Tested on: 4EHP
Assay: Pull-down / coimmunoprecipitation with 4EHP in HEK293T cell lysates
Format: binding, human
Settings: HEK293T cells, GFP-tagged protein and V5-SBP-4EHP, Western blot
In short: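 Streptavidin-bead pull-down from RNase A-treated HEK293T lysates of cells expressing V5-SBP-tagged 4EHP or eIF4E (wild type or mutants). Co-bound endogenous GYF2, 4E-T and 4E-BP1 were probed; for 4EHP, co-expressed GFP-4E-BP1 was also probed, with V5-SBP-MBP as negative control. Inputs and bound fractions were analysed by Western blot with anti-V5, anti-GFP, anti-GYF2 and other antibodies, using ECL detection.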

Molecule: 4E-BP1 C: 4E-BP1 Y54A, L59A; canonical motif mutant
- interaction with 4EHP in cells, overexpressed binding partner: abolished its interaction with 4EHP

B1: GYF1 NC*: GYF1 L60D, F65D, V68D; non-canonical mutant (protein, UniProt O75420 1-1035, looked up, variant L60D F65D V68D)
GRB10-interacting GYF protein …: MAAETLNFGPEWLRALSGGGSVASPPPSPAMPKYKLADYRYGREEMLALYVKENKVPEEDQDKEDAADLQDEPLQPLALEPLTEEEQRNFSLSVNSVAVLRLMGKGAGPPLAGTSRGRGSTRSRGRGRGDSCFYQRSIEEGDGAFGRSPREIQRSQSWDDRGERRFEKSARRDGARCGFEEGGAGPRKEHARSDSENWRSLREEQEEEEEGSWRLGAGPRRDGDRWRSASPDGGPRSAGWREHGERRRKFEFDLRGDRGGCGEEEGRGGGGSSHLRRCRAPEGFEEDKDGLPEWCLDDEDEEMGTFDASGAFLPLKKGPKEPIPEEQELDFQGLEEEEEPSEGLEEEGPEAGGKELTPLPPQEEKSSSPSPLPTLGPLWGTNGDGDETAEKEPPAAEDDIRGIQLSPGVGSSAGPPGDLEDDEGLKHLQQEAEKLVASLQDSSLEEEQFTAAMQTQGLRHSAAATALPLSHGAARKWFYKDPQGEIQGPFTTQEMAEWFQAGYFSMSLLVKRGCDEGFQPLGEVIKMWGRVPFAPGPSPPPLLGNMDQERLKKQQELAAAALYQQLQHQQFLQLVSSRQLPQCALREKAALGDLTPPPPPPPQQQQQQLTAFLQQLQALKPPRGGDQNLLPTMSRSLSVPDSGRLWDVHTSASSQSGGEASLWDIPINSSTQGPILEQLQLQHKFQERREVELRAKREEEERKRREEKRRQQQQEEQKRRQEEEELFRRKHVRQQELLLKLLQQQQAVPVPPAPSSPPPLWAGLAKQGLSMKTLLELQLEGERQLHKQPPPREPARAQAPNHRVQLGGLGTAPLNQWVSEAGPLWGGPDKSGGGSSGLGLWEDTPKSGGSLVRGLGLKNSRSSPSLSDSYSHLSGRPIRKKTEEEEKLLKLLQGIPRPQDGFTQWCEQMLHTLSATGSLDVPMAVAILKEVESPYDVHDYIRSCLGDTLEAKEFAKQFLERRAKQKASQQRQQQQEAWLSSASLQTAFQANHSTKLGPGEGSKAKRRALMLHSDPSILGYSLHGSSGEIESVDDY
- interaction with 4EHP in cells, overexpressed binding partner: did not affect binding to overexpressed 4EHP in human cells

B2: GYF1 A1*: GYF1 P76D, L77A; auxiliary site 1 mutant (protein, UniProt O75420 1-1035, looked up, variant P76D L77A)
GRB10-interacting GYF protein …: B1 GRB10-interacting GYF protein … with D60L, D65F, D68V, P76D, L77A
- interaction with 4EHP in cells, overexpressed binding partner: did not affect binding to overexpressed 4EHP in human cells

B3: GYF2 NC*: GYF2 L62D, F67D, I70D; non-canonical mutant (protein, UniProt Q6Y7W6 2-1299, looked up, variant L62D F67D I70D)
GRB10-interacting GYF protein …: AAETQTLNFGPEWLRALSSGGSITSPPLSPALPKYKLADYRYGREEMLALFLKDNKIPSDDLDKEDLPDLQEEPLPPLALVPFTEEEQRNFSMSVNSAAVLRLTGRGGGGTVVGAPRGRSSSRGRGRGRGECGFYQRSFDEVEGVFGRGGGREMHRSQSWEERGDRRFEKPGRKDVGRPNFEEGGPTSVGRKHEFIRSESENWRIFREEQNGEDEDGGWRLAGSRRDGERWRPHSPDGPRSAGWREHMERRRRFEFDFRDRDDERGYRRVRSGSGSIDDDRDSLPEWCLEDAEEEMGTFDSSGAFLSLKKVQKEPIPEEQEMDFRPVDEGEECSDSEGSHNEEAKEPDKTNKKEGEKTDRVGVEASEETPQTSSSSARPGTPSDHQSQEASQFERKDEPKTEQTEKAEEETRMENSLPAKVPSRGDEMVADVQQPLSQIPSDTASPLLILPPPVPNPSPTLRPVETPVVGAPGMGSVSTEPDDEEGLKHLEQQAEKMVAYLQDSALDDERLASKLQEHRAKGVSIPLMHEAMQKWYYKDPQGEIQGPFNNQEMAEWFQAGYFTMSLLVKRACDESFQPLGDIMKMWGRVPFSPGPAPPPHMGELDQERLTRQQELTALYQMQHLQYQQFLIQQQYAQVLAQQQKAALSSQQQQQLALLLQQFQTLKMRISDQNIIPSVTRSVSVPDTGSIWELQPTASQPTVWEGGSVWDLPLDTTTPGPALEQLQQLEKAKAAKLEQERREAEMRAKREEEERKRQEELRRQQEEILRRQQEEERKRREEEELARRKQEEALRRQREQEIALRRQREEEERQQQEEALRRLEERRREEEERRKQEELLRKQEEEAAKWAREEEEAQRRLEENRLRMEEEAARLRHEEEERKRKELEVQRQKELMRQRQQQQEALRRLQQQQQQQQLAQMKLPSSSTWGQQSNTTACQSQATLSLAEIQKLEEERERQLREEQRRQQRELMKALQQQQQQQQQKLSGWGNVSKPSGTTKSLLEIQQEEARQMQKQQQQQQQHQQPNRARNNTHSNLHTSIGNSVWGSINTGPPNQWASDLVSSIWSNADTKNSNMGFWDDAVKEVGPRNSTNKNKNNASLSKSVGVSNRQNKKVEEEEKLLKLFQGVNKAQDGFTQWCEQMLHALNTANNLDVPTFVSFLKEVESPYEVHDYIRAYLGDTSEAKEFAKQFLERRAKQKANQQRQQQQLPQQQQQQPPQQPPQQPQQQDSVWGMNHSTLHSVFQTNQSNNQQSNFEAVQSGKKKKKQKMVRADPSLLGFSVNASSERLNMGEIETLDDY
- interaction with 4EHP in cells, overexpressed binding partner: did not affect binding to overexpressed 4EHP in human cells
